Experimental findings from ChEMBL document CHEMBL3046951, “Volatile constituents from the leaves of Callicarpa japonica Thunb. and their antibacterial activities” (2004) are described below.

Holding throughout (type): functional
Test [1] deals with Listeria monocytogenes. The test can be described thus: Antimicrobial activity against Listeria monocytogenes ATCC 19111 assessed as growth inhibition rate at 4 mg/l after 72 hr by spectrophotometry. The settings on record: ATCC 19111, 72 h, read-out: GI. In a few lines:
(§1)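 L. monocytogenes was grown at 30 °C in tryptic soy broth, subcultured for 18 h, and exposed to pure volatile compounds (>95% purity). Growth was followed by Bioscreen C optical density every 24 h for 72 h against a 10% Tween 80 control.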

Test [2] deals with Vibrio parahaemolyticus. The test can be described thus: Antimicrobial activity against Vibrio parahaemolyticus ATCC 33844 assessed as growth inhibition rate at 4 mg/l after 72 hr by spectrophotometry. Conditions: ATCC 33844, 72 h, read-out: GI.
Test [3] deals with Salmonella typhimurium. The test can be described thus: Antimicrobial activity against Salmonella enterica subsp. enterica serovar Typhimurium ATCC 14028 assessed as growth inhibition rate at 4 mg/l after 72 hr by spectrophotometry. Conditions: ATCC 14028, 72 h, read-out: GI. The essentials:
(§2)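 Salmonella Typhimurium ATCC 14028 grown in nutrient broth at 30 °C, precultured 24 h, then subcultured 1:100 for 18 h before testing. Single volatile compounds (>95% pure) were added. OD was read every 24 h over 72 h in a Bioscreen C, with 10% Tween 80 as the comparison control.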

In test [4] the test system is Escherichia coli. The test can be described thus: Antimicrobial activity against Escherichia coli O157:H7 ATCC 43894 assessed as growth inhibition rate at 4 mg/l after 72 hr by spectrophotometry. Conditions: O157:H7 ATCC 43894, 72 h, read-out: GI.
Test [5] deals with Staphylococcus aureus. The test can be described thus: Antimicrobial activity against Staphylococcus aureus ATCC 25923 assessed as growth inhibition rate at 4 mg/l after 72 hr by spectrophotometry. Conditions: ATCC 25923, 72 h, read-out: GI.
Test [6] concerns Bacillus cereus. The test can be described thus: Antimicrobial activity against Bacillus cereus ATCC 11778 assessed as growth inhibition rate at 4 mg/l after 72 hr by spectrophotometry. The settings on record: ATCC 11778, 72 h, read-out: GI. In a few lines: (§3)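 Pure volatile compounds (purity >95%; one at 90%) were tested against B. cereus ATCC 11778. The strain was grown at 30 °C in nutrient broth for 24 h, then subcultured for 18 h. Optical density was read in a Bioscreen C every 24 h for 72 h, with 10% Tween 80 as the control.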

Test [7] has as its system Listeria monocytogenes. The test can be described thus: Antimicrobial activity against Listeria monocytogenes ATCC 19111 assessed as growth inhibition rate at 64.76 mg/l after 72 hr by spectrophotometry. The settings on record: ATCC 19111, 72 h, read-out: GI. In a few lines: as §1
The test system of test [8] is Vibrio parahaemolyticus. The test can be described thus: Antimicrobial activity against Vibrio parahaemolyticus ATCC 33844 assessed as growth inhibition rate at 64.76 mg/l after 72 hr by spectrophotometry. The settings on record: ATCC 33844, 72 h, read-out: GI.
Test [9] concerns Salmonella typhimurium. The test can be described thus: Antimicrobial activity against Salmonella enterica subsp. enterica serovar Typhimurium ATCC 14028 assessed as growth inhibition rate at 64.76 mg/l after 72 hr by spectrophotometry. The settings on record: ATCC 14028, 72 h, read-out: GI.
Test [10] has as its system Escherichia coli. The test can be described thus: Antimicrobial activity against Escherichia coli O157:H7 ATCC 43894 assessed as growth inhibition rate at 64.76 mg/l after 72 hr by spectrophotometry. The settings on record: O157:H7 ATCC 43894, 72 h, read-out: GI. The essentials:
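Authentic volatiles (>95% purity; 2,4-heptadienal 90%) tested against 18 h subcultures. Growth media: E. coli O157:H7 and S. aureus in tryptic soy broth at 37 °C; L. monocytogenes in tryptic soy broth at 30 °C; V. parahaemolyticus in tryptic soy broth + 3% NaCl at 37 °C; S. typhimurium in nutrient broth at 30 °C. Bioscreen C OD every 24 h for 72 h versus 10% Tween 80 control.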

In test [11] the test system is Staphylococcus aureus. The test can be described thus: Antimicrobial activity against Staphylococcus aureus ATCC 25923 assessed as growth inhibition rate at 64.76 mg/l after 72 hr by spectrophotometry. The settings on record: ATCC 25923, 72 h, read-out: GI.
Test [12] concerns Bacillus cereus. The test can be described thus: Antimicrobial activity against Bacillus cereus ATCC 11778 assessed as growth inhibition rate at 64.76 mg/l after 72 hr by spectrophotometry. Conditions: ATCC 11778, 72 h, read-out: GI. The essentials: as §3
Test [13] relates to Listeria monocytogenes. The test can be described thus: Antimicrobial activity against Listeria monocytogenes ATCC 19111 assessed as growth inhibition rate at 1470.8 mg/l after 72 hr by spectrophotometry. The settings on record: ATCC 19111, 72 h, read-out: GI. In a few lines: as §1
Test [14] has as its system Vibrio parahaemolyticus. The test can be described thus: Antimicrobial activity against Vibrio parahaemolyticus ATCC 33844 assessed as growth inhibition rate at 1470.8 mg/l after 72 hr by spectrophotometry. The settings on record: ATCC 33844, 72 h, read-out: GI.
In test [15] the test system is Salmonella typhimurium. The test can be described thus: Antimicrobial activity against Salmonella enterica subsp. enterica serovar Typhimurium ATCC 14028 assessed as growth inhibition rate at 1470.8 mg/l after 72 hr by spectrophotometry. The settings on record: ATCC 14028, 72 h, read-out: GI. In a few lines: as §2
The subject of test [16] is Escherichia coli. The test can be described thus: Antimicrobial activity against Escherichia coli O157:H7 ATCC 43894 assessed as growth inhibition rate at 1470.8 mg/l after 72 hr by spectrophotometry. Conditions: O157:H7 ATCC 43894, 72 h, read-out: GI.
The subject of test [17] is Staphylococcus aureus. The test can be described thus: Antimicrobial activity against Staphylococcus aureus ATCC 25923 assessed as growth inhibition rate at 1470.8 mg/l after 72 hr by spectrophotometry. The settings on record: ATCC 25923, 72 h, read-out: GI.
The test system of test [18] is Bacillus cereus. The test can be described thus: Antimicrobial activity against Bacillus cereus ATCC 11778 assessed as growth inhibition rate at 1470.8 mg/l after 72 hr by spectrophotometry. The settings on record: ATCC 11778, 72 h, read-out: GI. In a few lines:
as §3

In test [19] the test system is Listeria monocytogenes. The test can be described thus: Antimicrobial activity against Listeria monocytogenes ATCC 19111 assessed as growth inhibition rate at 3.8 mg/l after 72 hr by spectrophotometry. The settings on record: ATCC 19111, 72 h, read-out: GI. The essentials: as §1
The subject of test [20] is Vibrio parahaemolyticus. The test can be described thus: Antimicrobial activity against Vibrio parahaemolyticus ATCC 33844 assessed as growth inhibition rate at 3.8 mg/l after 72 hr by spectrophotometry. Conditions: ATCC 33844, 72 h, read-out: GI.
Test [21] deals with Salmonella typhimurium. The test can be described thus: Antimicrobial activity against Salmonella enterica subsp. enterica serovar Typhimurium ATCC 14028 assessed as growth inhibition rate at 3.8 mg/l after 72 hr by spectrophotometry. Conditions: ATCC 14028, 72 h, read-out: GI. The essentials: as §2
Test [22] relates to Escherichia coli. The test can be described thus: Antimicrobial activity against Escherichia coli O157:H7 ATCC 43894 assessed as growth inhibition rate at 3.8 mg/l after 72 hr by spectrophotometry. Conditions: O157:H7 ATCC 43894, 72 h, read-out: GI.
Test [23] deals with Staphylococcus aureus. The test can be described thus: Antimicrobial activity against Staphylococcus aureus ATCC 25923 assessed as growth inhibition rate at 3.8 mg/l after 72 hr by spectrophotometry. The settings on record: ATCC 25923, 72 h, read-out: GI.
The test system of test [24] is Bacillus cereus. The test can be described thus: Antimicrobial activity against Bacillus cereus ATCC 11778 assessed as growth inhibition rate at 3.8 mg/l after 72 hr by spectrophotometry. The settings on record: ATCC 11778, 72 h, read-out: GI. The essentials: as §3

As for `CC1=CC[C@@H]2C3C(C(C)C)CCC2(C)[C@@H]13` (stereo partly drawn) [(-)-ALPHA-COPAENE], the inhibition of growth at 4 µg/mL in test [1] was found to be 0%; in test [2] it was 0%; in test [3], 0.1%; in test [4], 0%; in [5], 5.7%; in [6], 5.9%.

Turning to `C/C1=C\CC/C(C)=C/CC(C)(C)/C=C/C1` [ALPHA-HUMULONE], the inhibition of growth at 64.76 µg/mL in test [7] came to 13.9%; in [8], 15.7%; in test [9] it was 6.9%; in test [10], 4.6%; in [11], 6.6%; in [12] it was 40.1%.

Take `C=C1CC/C=C(/C)CC[C@@H]2[C@@H]1CC2(C)C` [CARYOPHYLLENE]: the inhibition of growth at 1470.8 µg/mL in test [13] turned out to be 7.2%; in [14] it was 26.5%; in test [15], 10.2%; in test [16], 12.8%; in test [17], 54.7%; in [18] it was 32.1%.

`C=CC(C)(O)CCC=C(C)C` (centres undefined) [LINALOOL]: the inhibition of growth at 3.8 µg/mL in test [19] was 0.6%; in test [20], 0%; in [21], 8.2%; in test [22], 2.1%; in [23], 2.6%; in test [24], 8.6%.
